The Ki is a measure of affinity in units of concentration, obtained from inhibition or displacement. A higher Ki goes with lower affinity. Broadly, the MIC is the lowest concentration found to suppress growth.

The target in test [1] is 5'-methylthioadenosine/S-adenosylhomocysteine nucleosidase (Escherichia coli O157:H7, UniProt P0AF14). Nature of the test: Inhibition of Escherichia coli S-adenosyl homocysteine/methylthioadenosine nucleosidase (MTA/SAH nucleosidase). Summed up:
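Recombinant His-tagged E. coli enzyme (IPTG-induced in E. coli, IMAC-purified), 50 pM, incubated 10 min at room temperature with 2.5 μM MTA and inhibitor at 0.005–100 μM; 200 μL final volume. Reaction stopped with TFA. Remaining MTA quantified by RP-HPLC (C8) peak integration, and turnover plotted for IC50. Ki derived using Km 1.0 μM for MTA.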

Another test concerns Streptococcus pyogenes. Put plainly: Minimum inhibitory concentration against Streptococcus pyogenes. Type of test: functional.
The test system of another test is Neisseria meningitidis. Put plainly: Minimum inhibitory concentration against Neisseria meningitidis. In kind it is functional.
A further test relates to Streptococcus pneumoniae. Nature of the test: Minimum inhibitory concentration against Streptococcus pneumoniae. Type of test: functional.

Each structure is given as a SMILES string. In brackets after ≈: the same amount, converted by molar mass.

Chain of 5'-methylthioadenosine/S-adenosylhomocysteine nucleosidase (P0AF14 whole entry): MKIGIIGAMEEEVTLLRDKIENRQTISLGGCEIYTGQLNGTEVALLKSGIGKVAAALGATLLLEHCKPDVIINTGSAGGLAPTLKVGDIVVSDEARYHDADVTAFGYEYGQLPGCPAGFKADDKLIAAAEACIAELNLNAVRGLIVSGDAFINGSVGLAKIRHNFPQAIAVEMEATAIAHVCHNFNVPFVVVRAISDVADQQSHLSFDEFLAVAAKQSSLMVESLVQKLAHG

`Cc1cc(-c2cccc(S(=O)(=O)Nc3cc(NCC(C)C)c4n[nH]c(Cl)c4c3)c2)ccc1F` returned a Ki in test [1] of 14.6 nM. This lies in the double-digit nanomolar range. Turning to `CSc1cccc(-c2cccc(S(=O)(=O)Nc3cc(NCC(C)C)c4[nH]nc(Cl)c4c3)c2)c1`, the Ki in test [1] stood at 17 nM.

As to `Cc1cccc(-c2cccc(S(=O)(=O)Nc3cc(NCC(C)C)c4[nH]nc(C)c4c3)c2)c1`, the minimal inhibitory concentration (MIC) is over 20 µM against Streptococcus pyogenes and 20 µM (≈ 8.97 µg/mL) against Neisseria meningitidis. For the same molecule, in test [1], the Ki stood at 100 nM. As to `CC(C)CNc1cc(NS(=O)(=O)c2cccc(-c3cnc4ccccc4c3)c2)cc2c(Cl)[nH]nc12`, the Ki in test [1] worked out at 10.8 nM. `CCNc1cc(NS(=O)(=O)c2ccc(Cl)cc2)cc2c(Cl)[nH]nc12` gave a Ki in test [1] of 2700 nM.

Turning to `Cc1n[nH]c2c(NCC(C)C)cc(NS(=O)(=O)c3cccc(-c4ccccc4)c3)cc12`, in test [1], the affinity, expressed as Ki, was 498 nM. Same read-out and setting: the same measure for `CN(C)c1cccc2c(S(=O)(=O)Nc3ccc4[nH]nc(Cl)c4c3)cccc12`: 22000 nM. Same read-out and setting: the same measure for `Cc1cc(-c2cccc(S(=O)(=O)Nc3cc(NCC(C)C)c4n[nH]c(Cl)c4c3)c2)ccn1`: 28.5 nM; for `CCc1cccc(-c2cccc(S(=O)(=O)Nc3cc(NCC(C)C)c4[nH]nc(C)c4c3)c2)c1`: 125 nM. In test [1], `O=S(=O)(Nc1ccc2[nH]nc(Cl)c2c1)c1ccc(Cl)cc1` gave a Ki of 5200 nM. This Ki lies about 42-fold higher than the previous one. As for `CC(C)CNc1cc(NS(=O)(=O)c2cccc(-c3ccc(C(F)(F)F)cc3)c2)cc2c(Cl)[nH]nc12`, the MIC in the test with Streptococcus pyogenes was over 20 µM; in the test on Neisseria meningitidis, 5 µM (≈ 2.61 µg/mL). In test [1], this molecule came in with an inhibition constant (Ki) of 13 nM. `CC(C)CCNc1cc(NS(=O)(=O)c2ccc(Cl)cc2)cc2c(Cl)[nH]nc12`: the affinity in test [1] corresponds to a Ki of 4900 nM.

Consider `CC(C)CNc1cc(NS(=O)(=O)c2cccc(-c3ccc(Cl)c(Cl)c3)c2)cc2c(Cl)[nH]nc12`, for which the MIC in the test on Streptococcus pyogenes is 7.5 µM (≈ 3.93 µg/mL); with Neisseria meningitidis it was 1.88 µM (≈ 0.982 µg/mL); in the test with Streptococcus pneumoniae, 7.5 µM (≈ 3.93 µg/mL). In test [1], this molecule displayed a Ki of 1.6 nM.

Molecule `CC(C)(C)CNc1cc(NS(=O)(=O)c2ccc(Cl)cc2)cc2c(Cl)[nH]nc12` showed an inhibition constant Ki in test [1] of 1200 nM.

The molecule `CC(C)=CCNc1cc(NS(=O)(=O)c2ccc(Cl)cc2)cc2c(Cl)[nH]nc12` yielded a Ki in test [1] of 2200 nM. The same measure, in the same setting: the same measure for `Cc1cccc(-c2cccc(S(=O)(=O)Nc3cc(NCC(C)C)c4n[nH]c(Cl)c4c3)c2)c1`: 36 nM. Regarding `CC(C)CNc1cc(NS(=O)(=O)c2ccc(Cl)cc2)cc2c(Cl)[nH]nc12`, the MIC is over 20 µM in the test on Streptococcus pyogenes and 5 µM (≈ 2.07 µg/mL) in the test on Neisseria meningitidis. In test [1], this molecule had a Ki of 760 nM. On to `O=S(=O)(Nc1cc(NCCc2ccccc2)c2[nH]nc(Cl)c2c1)c1ccc(Cl)cc1`, for which the inhibitory constant (Ki) in test [1] came to 2300 nM. In other words, the single-digit micromolar range. The same measure, in the same setting: under `O=S(=O)(Nc1ccc2c[nH]nc2c1)c1ccc(Cl)cc1` stands 17000 nM. For the molecule `CC(=O)Nc1cc(NS(=O)(=O)c2ccc(Cl)cc2)cc2c(Cl)[nH]nc12`, the figures for the MIC against Streptococcus pyogenes, with Neisseria meningitidis and with Streptococcus pneumoniae were 7.5 µM (≈ 2.99 µg/mL), 5 µM (≈ 2 µg/mL) and 5 µM (≈ 2 µg/mL), respectively. The molecule further registered a Ki in test [1] of 11000 nM.

Turning to `Cc1nccc(-c2cccc(S(=O)(=O)Nc3cc(NCC(C)C)c4n[nH]c(Cl)c4c3)c2)n1`, the affinity in test [1], expressed as Ki, was 36 nM. The molecule `CC(C)(C)CCNc1cc(NS(=O)(=O)c2ccc(Cl)cc2)cc2c(Cl)[nH]nc12` yielded a Ki in test [1] of 6500 nM. `CC(C)CNc1cc(NS(=O)(=O)c2cccc(-c3ccc(F)c(F)c3)c2)cc2c(Cl)[nH]nc12` registered a Ki in test [1] of 8.1 nM.

Molecule `Cc1nccc(-c2cccc(S(=O)(=O)Nc3cc(NCC(C)C)c4[nH]nc(C)c4c3)c2)n1` had a Ki in test [1] of 191 nM. With `O=S(=O)(Nc1ccc2[nH]ncc2c1)c1ccc(Cl)cc1`, affinity in test [1] was put at a Ki of 27000 nM. In test [1], `CN(C)c1cccc2c(S(=O)(=O)Nc3ccc4[nH]ncc4c3)cccc12` showed a Ki of 2800 nM. In the case of `CC(C)CNc1cc(NS(=O)(=O)c2cccc(-c3ccc(Cl)cc3)c2)cc2c(Cl)[nH]nc12`, the values for the MIC with Streptococcus pyogenes, in the test on Neisseria meningitidis and in the test on Streptococcus pneumoniae were 1.25 µM (≈ 0.612 µg/mL), 2.5 µM (≈ 1.22 µg/mL) and 2.5 µM (≈ 1.22 µg/mL), respectively. In test [1], this molecule registered a Ki of 12.5 nM.

The molecule `O=S(=O)(Nc1cc(NCC2CC2)c2[nH]nc(Cl)c2c1)c1ccc(Cl)cc1` came in with a Ki in test [1] of 500 nM. As for `CC(C)CNc1cc(NS(=O)(=O)c2cccc(-c3ccc(F)c(Cl)c3)c2)cc2c(Cl)[nH]nc12`, the MIC against Streptococcus pyogenes is 3.75 µM (≈ 1.9 µg/mL); in the test on Neisseria meningitidis it was 1.88 µM (≈ 0.951 µg/mL); against Streptococcus pneumoniae it was 3.75 µM (≈ 1.9 µg/mL). The same molecule returned a Ki in test [1] of 3.4 nM. Take `Cc1cc(-c2cccc(S(=O)(=O)Nc3cc(NCC(C)C)c4n[nH]c(Cl)c4c3)c2)ccc1Cl`: the minimum inhibitory concentration (MIC) against Streptococcus pyogenes, in the test on Neisseria meningitidis and in the test on Streptococcus pneumoniae was 7.5 µM (≈ 3.78 µg/mL) in each case. The same molecule came in with a Ki in test [1] of 3.9 nM. In the case of `Cc1n[nH]c2c(NCC(C)C)cc(NS(=O)(=O)c3cccc(-c4cccc(C(F)(F)F)c4)c3)cc12`, the minimum inhibitory concentration (MIC) is over 20 µM with Streptococcus pyogenes and 20 µM (≈ 10.1 µg/mL) against Neisseria meningitidis. The affinity in test [1] corresponds to a Ki of 20 nM. As to `CC(C)CNc1cc(NS(=O)(=O)c2cccc(-c3cccc(CCO)c3)c2)cc2c(Cl)[nH]nc12`, the affinity in test [1], expressed as Ki, was 25 nM. This counts as double-digit nanomolar.

In test [1], `Cc1n[nH]c2ccc(NS(=O)(=O)c3cccc4c(N(C)C)cccc34)cc12` displayed a Ki of 64000 nM. Same read-out and setting: the same measure for `Cc1n[nH]c2ccc(NS(=O)(=O)c3ccc(Cl)cc3)cc12`: 4000 nM. In the case of `CC(C)CNc1cc(NS(=O)(=O)c2cccc(-c3ccncc3)c2)cc2c(Cl)[nH]nc12`, the minimum inhibitory concentration (MIC) in the test with Streptococcus pyogenes is over 20 µM; in the test on Neisseria meningitidis it was 10 µM (≈ 4.56 µg/mL). Moreover, the affinity in test [1], expressed as Ki, was 52 nM. As for `CN(C)c1cccc2c(S(=O)(=O)Nc3ccc4c[nH]nc4c3)cccc12`, in test [1], the affinity corresponds to a Ki of 1000 nM.

On to `CC(C)CNc1cc(NS(=O)(=O)c2cccc(-c3ccccc3)c2)cc2c(Cl)[nH]nc12`, for which the figures for the MIC against Streptococcus pyogenes and in the test on Neisseria meningitidis were over 20 µM and 2.5 µM (≈ 1.14 µg/mL), respectively. Further, in test [1], the Ki worked out at 94 nM. On to `Cc1n[nH]c2c(NCC(C)C)cc(NS(=O)(=O)c3cccc(-c4ccncc4)c3)cc12`, for which the Ki in test [1] came to 240 nM. This counts as sub-micromolar.

In test [1], `CC(C)CNc1cc(NS(=O)(=O)c2cccc(-c3cccc(C(F)(F)F)c3)c2)cc2c(Cl)[nH]nc12` showed an inhibition constant Ki of 11 nM. In turn, `O=S(=O)(Nc1cc(NCc2ccccc2)c2[nH]nc(Cl)c2c1)c1ccc(Cl)cc1` displayed a Ki in test [1] of 1800 nM.

Values taken from ChEMBL document CHEMBL1144886, “Structure-based design, synthesis, and antimicrobial activity of indazole-derived SAH/MTA nucleosidase inhibitors” (J Med Chem, 2003).
